Assay results from ChEMBL document CHEMBL3853340, “Dihydropyrimidinones and -thiones with improved activity against human polyomavirus family members” (Bioorg Med Chem Lett, 2016).

Key:
Homo sapiens [1] = experiment: Inhibition of human Hsp70 expressed in Escherichia coli BL21(DE3) assessed as suppression of Hdj2-activated ATPase activity at 100 uM dosed 15 mins after Hsp70 and Hdj2 pre-incubation and measured after 60 mins by TLC based steady state ATPase assay relative to control
Outline: (§1)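 Hsp70 ATPase activity measured with Hdj2 (Hsp40) at a 1:0.5 Hsp70:Hsp40 molar ratio. Activity was normalized to DMSO-matched reactions lacking compound. Values are the means of three independent experiments.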

[2] = biological target: Large T antigen (Simian virus 40) (UniProt P03070); experiment: Inhibition of ATPase activity of SV40 T antigen expressed in baculovirus at 10 uM by antibody affinity chromatography relative to control; conditions: Betapolyomavirus macacae
Sequence of Large T antigen (Simian virus 40) (P03070 whole entry): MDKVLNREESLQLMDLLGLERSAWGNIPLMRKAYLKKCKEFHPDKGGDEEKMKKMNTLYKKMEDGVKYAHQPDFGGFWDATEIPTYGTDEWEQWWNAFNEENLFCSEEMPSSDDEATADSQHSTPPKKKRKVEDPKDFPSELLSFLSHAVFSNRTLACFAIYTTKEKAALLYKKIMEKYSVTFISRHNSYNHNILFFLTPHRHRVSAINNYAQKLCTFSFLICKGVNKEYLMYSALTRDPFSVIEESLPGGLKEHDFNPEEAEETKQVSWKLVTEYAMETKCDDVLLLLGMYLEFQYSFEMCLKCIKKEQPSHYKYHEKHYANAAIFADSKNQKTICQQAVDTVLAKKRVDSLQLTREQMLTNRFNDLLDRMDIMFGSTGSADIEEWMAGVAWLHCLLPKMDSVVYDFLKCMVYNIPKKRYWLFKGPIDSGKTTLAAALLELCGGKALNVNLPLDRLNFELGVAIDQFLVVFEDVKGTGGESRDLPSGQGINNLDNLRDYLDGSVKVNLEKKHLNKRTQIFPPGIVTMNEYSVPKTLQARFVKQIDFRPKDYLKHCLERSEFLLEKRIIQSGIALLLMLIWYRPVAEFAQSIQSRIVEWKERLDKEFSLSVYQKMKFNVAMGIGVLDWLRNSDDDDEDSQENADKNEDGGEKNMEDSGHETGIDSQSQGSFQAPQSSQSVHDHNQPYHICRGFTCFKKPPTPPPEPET
Outline: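 Purified T antigen ATPase activity measured with test agent at a final concentration of 10 μM. Activity was normalized to reactions with no compound but an equal amount of DMSO. Values are the means of three independent experiments.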

[3] = Cytotoxicity against human RMS13 cells assessed as cell growth inhibition after 24 hrs by cell titer-glo assay; assay type: toxicity, cell-based
Outline: (§2)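 Growth of MCF7 breast cancer cells and RMS13 rhabdomyosarcoma cells measured in the presence of compound. Values are the means ± SD of 2 independent experiments, each run in triplicate.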

Homo sapiens [4] = species on record: Homo sapiens; experiment: Inhibition of human Hsp70 expressed in Escherichia coli BL21(DE3) assessed as suppression of ATPase activity at 100 uM after 60 mins by TLC based steady state ATPase assay relative to control
Outline: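 Hsp70 ATPase activity measured without cochaperone. Activity was normalized to reactions with no compound but an equal amount of DMSO. Values are the means of three independent experiments.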

[5] = Cytotoxicity against human MCF7 cells assessed as cell growth inhibition after 48 hrs by cell titer-glo assay; assay type: toxicity, cell-based; outline: as §2
BK polyomavirus = experiment: Antiviral activity against BK polyomavirus Gardner infected in human HFF cells assessed as reduction in DNA copy number after 7 days by PCR analysis; assay type: functional, cell-based; conditions: Betapolyomavirus hominis, 168 h
Outline: (§3)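 BK virus replication and viability measured in human foreskin fibroblasts. EC50 is the concentration giving 50% activity. CC50 is the concentration killing 50% of viable cells. Values come from two independent experiments.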

JC polyomavirus = experiment: Antiviral activity against JC polyomavirus MAD-4 infected in grivet COS7 cells assessed as reduction in DNA copy number after 7 days by PCR analysis; assay type: functional, cell-based; conditions: MAD-4, COS-7, 168 h
Outline: (§4)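 JC virus replication and viability measured in COS7 green monkey kidney cells. EC50 is the concentration giving 50% activity. CC50 is the concentration killing 50% of viable cells. Values come from two independent experiments.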

[6] = Cytotoxicity against BK polyomavirus Gardner infected-human HFF cells assessed as reduction in cell viability after 7 days by cell titer-glo assay; assay type: toxicity, cell-based; conditions: for CC50: hff, 168 h; for CC50 at 168 h: HFF cells infected with BK polyomavirus Gardner; outline: as §3
[7] = Cytotoxicity against JC polyomavirus MAD-4 infected grivet COS7 cells assessed as reduction in cell viability after 7 days by cell titer-glo assay; assay type: toxicity, cell-based; conditions: chlorocebus aethiops, cos-7, 168 h; outline: as §4
[8] = Specificity index, ratio of CC50 for grivet COS7 cells to EC50 for JC polyomavirus MAD-4 infected in grivet COS7 cells; set-up: species or system COS-7
[9] = Partition coefficient, logP of the compound; assay type: physicochemical; conditions: octanol/water
[10] = Distribution coefficient, logD of the compound; assay type: physicochemical; conditions: octanol/water
Homo sapiens [11] = experiment: Activation of human Hsp70 expressed in Escherichia coli BL21(DE3) assessed as stimulation of Hdj2-activated ATPase activity at 100 uM dosed 15 mins after Hsp70 and Hdj2 pre-incubation and measured after 60 mins by TLC based steady state ATPase assay relative to control; outline: as §1

Compound | fold change (FC) [2] | fold change (FC) (Homo sapiens [4]) | fold change (FC) (Homo sapiens [1]) | GI50 at 24 h [3] | GI50 at 48 h [5] | further results
CC1=C(C(=O)OCc2ccccc2)C(c2ccc(-c3ccccc3C)cc2)NC(=O)N1Cc1ccc(-c2nnn[nH]2)cc1 (stereo not given) |  |  |  | 73 µM | 140 µM | EC50 (BK polyomavirus): 1.7 µM; EC50 (JC polyomavirus): 4.2 µM; CC50 [6]: 20 µM; CC50 [7]: 21 µM
CCCCCCN(C(=O)CCCCCN1C(=O)NC(c2ccc(-c3ccccc3)cc2)C(C(=O)OCc2ccccc2)=C1C)C(C(=O)NCCCC)c1ccc(OCC(=O)OC)c(C(=O)OC)c1 (stereo not given) |  |  |  | 13 µM | 6 µM | 
CC1=C(C(=O)OCc2ccccc2)C(c2ccc(-c3ccccc3)cc2)NC(=S)N1Cc1ccc(-c2nnn[nH]2)cc1 (stereo not given) | 5.5 | 1.4 | 4.5 | 87 µM | 140 µM | 
CC1=C(C(=O)OCc2ccccc2)C(c2ccc(-c3ccccc3C)cc2)NC(=S)N1Cc1ccc(-c2nnn[nH]2)cc1 (stereo not given) | 7.7 |  | 3.7 | 68 µM | 160 µM | 
CC1=C(C(=O)OCc2ccccc2)C(c2ccc(-c3ccccc3)cc2)NC(=S)N1CCCCCC(=O)O (stereo not given) | 1.5 |  |  | 100 µM |  | 
CC1=C(C(=O)OCc2ccccc2)C(c2ccc(-c3ccccc3C)cc2)N(Cc2ccc(-c3nnn[nH]3)cc2)C(=S)N1 (stereo not given) | 7.5 | 1.3 | 4.8 | 62 µM |  | 
CC1=C(C(=O)OCc2ccccc2)C(c2ccc(-c3ccccc3)cc2)N(Cc2ccc(-c3nnn[nH]3)cc2)C(=S)N1 (stereo not given) | 4.5 | 1.7 | 5.3 | 72 µM | 110 µM | EC50 (BK polyomavirus): 1.8 µM; EC50 (JC polyomavirus): 0.75 µM; CC50 [6]: 17 µM; CC50 [7]: 18 µM; Ratio CC50/EC50 [8]: 23; logP [9]: 6.4; logD [10]: 4.8
CC1=C(C(=O)OCc2ccccc2)C(c2ccc(-c3ccccc3)cc2)N(Cc2ccc(-c3nnn[nH]3)cc2)C(=O)N1 (stereo not given) | 2.3 | 1.2 | 5 |  |  | 
CC1=C(C(=O)OCc2ccccc2)C(c2ccc(-c3ccccc3)cc2)NC(=O)N1Cc1ccc(-c2nnn[nH]2)cc1 (stereo not given) | 2 |  | 5 | 96 µM | 160 µM | 
Nc1ccn(C[C@@H](CO)OCP(=O)(O)O)c(=O)n1.O.O [CIDOFOVIR] |  |  |  |  |  | EC50 (BK polyomavirus): 1.1 µM; EC50 (JC polyomavirus): 2 µM; CC50 at 168 h [6]: > 100 µM; CC50 [7]: 49 µM; Ratio CC50/EC50 [8]: 24

Continued, in another order:

fold change (FC) [2] | fold change (FC) (Homo sapiens [4]) | Compound | fold change (FC) (Homo sapiens [1]) | GI50 at 24 h [3] | GI50 at 48 h [5] | further results
4.7 |  | CC1=C(C(=O)OCc2ccccc2)C(c2ccc(-c3ccccc3C)cc2)NC(=S)N1CCCCCc1nnn[nH]1 (stereo not given) | 2.5 | 100 µM |  | 
2.1 | 1.4 | CC1=C(C(=O)OCc2ccccc2)C(c2ccc(-c3ccccc3C)cc2)NC(=O)N1CCCCCc1nnn[nH]1 (stereo not given) | 3 | 100 µM | 72 µM | 
2.1 |  | CC1=C(C(=O)OCc2ccccc2)C(c2ccc(-c3ccccc3)cc2)NC(=S)N1CCCCCc1nnn[nH]1 (stereo not given) | 1.7 | 110 µM |  | 
1.4 | 1.2 | CC1=C(C(=O)OCc2ccccc2)C(c2ccc(-c3ccccc3)cc2)NC(=O)N1CCCCCc1nnn[nH]1 (stereo not given) | 1.3 |  |  | EC50 (BK polyomavirus): 3.9 µM; EC50 (JC polyomavirus): 3.5 µM; CC50 at 168 h [6]: > 67 µM; CC50 [7]: 24 µM
1.6 |  | CC1=C(C(=O)OCc2ccccc2)C(c2ccc(-c3ccccc3)cc2)N(CCCCCC(=O)O)C(=S)N1 (stereo not given) |  | 110 µM |  | 
1.5 |  | CC1=C(C(=O)OCc2ccccc2)C(c2ccc(-c3ccccc3)cc2)NC(=O)N1CCCCCC(=O)O (stereo not given) |  | 120 µM |  | fold change (FC) (Homo sapiens [11]): 1.5
